Compound activity (PubChem BioAssay)
Shown are actives, neighbours in structure and some others; about 4.9% of the full set was active somewhere.
NPY-Y2 antag: antagonists of human neuropeptide Y receptor Y2 | NPY-Y2 expressing cells, antagonist mode | actives 0.99% (n = 140,000) | inhibition, % at 2.7 µM; in the data active means inhibition above about 17%
Target sequence (P49146 whole entry, looked up): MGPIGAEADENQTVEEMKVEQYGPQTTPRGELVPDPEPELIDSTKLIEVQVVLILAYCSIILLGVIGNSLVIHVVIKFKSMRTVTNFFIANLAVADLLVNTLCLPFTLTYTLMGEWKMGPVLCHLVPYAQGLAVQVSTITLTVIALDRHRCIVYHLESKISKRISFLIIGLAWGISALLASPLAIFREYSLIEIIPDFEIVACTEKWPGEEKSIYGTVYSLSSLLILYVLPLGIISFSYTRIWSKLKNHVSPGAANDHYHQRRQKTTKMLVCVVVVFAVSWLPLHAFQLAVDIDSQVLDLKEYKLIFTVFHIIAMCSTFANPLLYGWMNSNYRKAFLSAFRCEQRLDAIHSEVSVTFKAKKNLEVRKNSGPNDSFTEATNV
RAM network inh: inhibitors of the yeast RAM network; S. cerevisiae dse1pr::URA3 reporter, 5-FOA growth OD615, 2 d; analog-sensitive cbk1-as2 kinase mutant strain; actives 1.8% (n = 190,000); inhibition, % at 50 µM;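 active means inhibition above a set limit, 3 SD over mean compound inhibition, cut at about 8.4% in these data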;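 further: inhibition rescues growth on 5-FOA so higher OD means more RAM inhibition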
NPY-Y1 PAM-ag: potentiators or agonists of human neuropeptide Y receptor Y1; activation, % at 3.6 µM; NPY-Y1 expressing cells, potentiator/agonist activation; actives 0.37% (n = 220,000); AID 1304; in the data active means activation above about 33%, passing the limit was not always enough;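 further: cells stimulated with NPY at EC10 then isoproterenol at EC100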
Target sequence (P25929 whole entry, looked up): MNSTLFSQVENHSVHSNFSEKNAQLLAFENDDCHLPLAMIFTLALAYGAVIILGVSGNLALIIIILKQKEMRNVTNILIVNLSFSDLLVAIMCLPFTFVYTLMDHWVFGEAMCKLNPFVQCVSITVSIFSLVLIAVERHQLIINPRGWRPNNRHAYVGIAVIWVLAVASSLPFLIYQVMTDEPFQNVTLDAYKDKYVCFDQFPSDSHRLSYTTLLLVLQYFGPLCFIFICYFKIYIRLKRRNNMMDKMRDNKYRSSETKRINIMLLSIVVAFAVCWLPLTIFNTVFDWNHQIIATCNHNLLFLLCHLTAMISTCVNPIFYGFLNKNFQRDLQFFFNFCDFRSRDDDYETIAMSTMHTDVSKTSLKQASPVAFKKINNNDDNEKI
WT yeast gro inh: growth inhibition of WT yeast, mitochondrial fusion screen. mitochondrial fusion phenotypic screen, WT strain. inhibition, % at 10 µM. actives 2.1% (n = 190,000); in the data active means inhibition above about 58%; tested in S. cerevisiae
NPY-Y2 PAM-ag: human NPY-Y2 potentiation or agonism, primary screen; cells expressing NPY-Y2, potentiator/agonist read-out; actives 0.45% (n = 220,000); activation, % at 3.6 µM; P49146; in the data active means activation above about 27%;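 further: cells stimulated with NPY near EC25 plus isoproterenol at EC100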
NPY-Y1 antag: antagonists of human neuropeptide Y receptor Y1; actives 1% (n = 200,000); HEK293-CNG Y1 cells, membrane potential fluorescence; NPY at EC95, then isoproterenol; P25929; inhibition, % at 3.6 µM;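 active means inhibition above the campaign mean inhibition of all tested compounds plus 3 SD, cut at about 20% in these data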
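Assay system: HEK293 cells with Y1 receptor plus CNG channel | Probe or stimulus: NPY (25 nM), isoproterenol (1 µM), Ro 20-1724 (25 µM) | Timing: Compound incubation 1 h at room temperature, readout 45 min post-stimulation | Measured by: Membrane-potential fluorescent dye readout | Benchmarks: High control isoproterenol alone, low control NPY with isoproterenol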
RAM efflux-def: restores 5-FOA growth of efflux-deficient yeast; shares compounds with RAM network inh; AID 1305; max inhibition, %; S. cerevisiae efflux-deficient reporter strain, 5-FOA growth OD615, 2 days; 1,200 tested, under 10 active; call rule not given here
NPY1 antag conf: confirmation of human neuropeptide Y receptor Y1 antagonists | shares compounds with NPY-Y1 antag | HEK293-CNG NPY-Y1, membrane potential fluorescence, cAMP; NPY challenge against isoproterenol-raised cAMP | inhibition, % at 3.6 µM | actives 21% (n = 1,200) | AID 1254; in the data active means inhibition above about 20%
NPY-Y2 antag ct: counter-screen for NPY-Y1 antagonists: human NPY-Y2 antagonism; shares compounds with NPY-Y1 antag; HEK293 NPY-Y2 CNG membrane potential fluorescence; cells given NPY, then isoproterenol; inhibition, % at 3.6 µM; actives 28% (n = 1,200); AID 1255; in the data active means inhibition above about 17%
NPY-Y1 pot conf: human NPY-Y1 potentiation or agonism, confirmation; cell-based NPY-Y1 potentiator/agonist assay; shares compounds with NPY-Y1 PAM-ag; actives 20% (n = 280); activation, % at 3.6 µM; in the data active means activation above about 45%;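 further: cells challenged with NPY at its EC10 plus isoproterenol stimulus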
NPY-Y2 counter: potentiates or activates NPY-Y2, counter-screen for NPY-Y1 hits; shares compounds with NPY-Y1 PAM-ag; HEK293-CNG cells, membrane-potential fluorescence (FLIPR), 1536-well; activation, % at 3.6 µM; actives 20% (n = 280)
NPY-Y1 agonist: activates human NPY-Y1, counter-screen for NPY-Y1 potentiators. shares compounds with NPY-Y1 PAM-ag. actives 50% (n = 280). HEK293 Y1-CNGC, membrane potential fluorescence, agonist mode. AID 1697. activation, % at 3.6 µM;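 active means percent activation above the mean of DMSO-only control wells plus 3 SD of those wells, cut at about 18% in these data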;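 further: cells challenged with isoproterenol plus Ro 20-1724 with no NPY in test wells; Y1 agonism lowers isoproterenol-driven cAMP and reduces probe fluorescence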
NPY-Y2 agonist: activates human NPY-Y2, counter-screen for NPY-Y1 hits; shares compounds with NPY-Y1 PAM-ag; HEK293 Y2-CNGC, membrane potential fluorescence, agonist mode; activation, % at 3.6 µM; actives 67% (n = 280);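 active means activation above the solvent-only control wells' mean plus 3 SD, cut at about 11% in these data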;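 further: agonism lowers cAMP so well fluorescence drops in active wells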
CNGC counter: CNG channel inhibition, counter-screen for NPY-Y1 potentiators | shares compounds with NPY-Y1 PAM-ag | HEK293-CNG parental, isoproterenol cAMP, membrane potential fluorescence | inhibition, % at 3.6 µM | actives 42% (n = 280);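 active means inhibition above the mean of stimulated solvent-only control wells plus 3 SD, cut at about 22% in these data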
NPY-Y2 pot conf: human NPY-Y2 potentiation or agonism, confirmation; shares compounds with NPY-Y2 PAM-ag; cell-based NPY-Y2 potentiator/agonist assay; activation, % at 3.6 µM; actives 20% (n = 450); AID 1539
NPY-Y1 potentiator: counter-screen for NPY-Y2 potentiators or agonists: NPY-Y1 potentiators or agonists. shares compounds with NPY-Y2 PAM-ag. actives 20% (n = 450). activation, % at 3.6 µM. Y1 HEK293-CNG cells, membrane potential fluorescence. AID 1651; in the data active means activation above about 45%;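 further: cells stimulated with submaximal NPY then isoproterenol with phosphodiesterase inhibitor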
NPY-Y1 agonist 2: counter-screen for NPY-Y2 potentiators: agonists of human NPY-Y1 | shares compounds with NPY-Y2 PAM-ag | activation, % at 3.6 µM | AID 1702 | HEK293 Y1-CNGC, membrane potential fluorescence, agonism | actives 37% (n = 450);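 active means activation above the mean of DMSO-only control wells plus 3 SD, cut at about 18% in these data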;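 further: cells stimulated with 1 µM isoproterenol plus the PDE inhibitor Ro 20-1724; Y1 agonists lower the membrane potential dye signal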
CNGC inh: blocks CNG channel activity, counter-screen for NPY-Y2 potentiators. shares compounds with NPY-Y2 PAM-ag. HEK293-CNG parental, isoproterenol cAMP, membrane potential fluorescence. inhibition, % at 3.6 µM. actives 32% (n = 450). AID 1703;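 active means inhibition above the control-well mean plus 3 SD of those wells, cut at about 22% in these data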
Y2 agonist ctr: activates human NPY-Y2 receptor in potentiator counter-screen | AID 1710 | shares compounds with NPY-Y2 PAM-ag | HEK293 Y2/CNGC cells, membrane potential fluorescence, agonist mode | activation, % at 3.6 µM | actives 56% (n = 450);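 active means activation above the mean of solvent-only control wells plus 3 SD, cut at about 10% in these data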;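 further: cells stimulated by isoproterenol with no NPY added so direct agonism is tested; agonism lowers probe fluorescence through less cAMP and CNG channel opening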
Large screens that a line does not name were inactive (follow-up assays come after a bar, where shown). Unless noted, no stated cut-off is given here; in the data, active means activation above about 33%; inactive means the rest.

C/C=C(/C)C(=O)OC1c2c(ccc3ccc(=O)oc23)OC(C)(C)C1OC(=O)/C(C)=C\C (configuration not stated)	NPY-Y1 antag 21.9 (no result: NPY-Y2 antag) | NPY1 antag conf inactive | NPY-Y2 antag ct 31.3
CCc1cc(-c2[nH]ncc2-c2ccc3c(c2)OCO3)c(O)cc1O	NPY-Y1 antag 20.5 | NPY1 antag conf 21.1 | NPY-Y2 antag ct inactive
Cc1cc(C)nc(SCC(=O)Nc2ccc(Br)cn2)n1	none
Cc1ccc(-c2noc(CCC(=O)NCCc3ccccc3Cl)n2)cc1	none
O=C(Nc1ccccc1N1CCN(c2ccccc2)CC1)c1ccccc1	NPY-Y1 antag 41 (no result: NPY-Y2 antag) | NPY1 antag conf 34 | NPY-Y2 antag ct 20
CN(C)C(=O)CSc1nnc(CCNC(=O)OC(C)(C)C)o1	none
CCN(CC)CCN(Cc1cc2cc(C)cc(C)c2[nH]c1=O)C(=S)NCc1ccco1	NPY-Y1 antag 21.0 | NPY1 antag conf inactive | NPY-Y2 antag ct inactive
CCOC(=O)CC(NC(=O)Cn1nnc(-c2ccccc2C)n1)c1ccc(OC)cc1 (configuration not stated)	none (no result: NPY-Y2 antag)
O=[n+]1cc(-c2ccc(Br)cc2)n([O-])c2c1CCC2	none
O=C(CSCc1cccc(Cl)c1)NCc1ccc2c(c1)OCO2	none
Cn1c(=O)c2c(ncn2CC(=O)Nc2cccc(S(=O)(=O)Nc3ccccc3F)c2)n(C)c1=O	none (no result: NPY-Y2 antag)
CC(C)(C)NC(=O)c1cccc(NC(=O)CSc2ccccc2)c1	none
O=C(/C=C/c1cccc(C(F)(F)F)c1)Nc1cccc(C(F)(F)F)c1	RAM network inh 12, NPY-Y2 PAM-ag 36 | RAM efflux-def inactive | NPY-Y2 pot conf inactive | NPY-Y1 potentiator inactive | NPY-Y1 agonist 2 25 | CNGC inh 33 | Y2 agonist ctr 16
COc1ccc2c(=O)c3c(=O)n(Cc4ccco4)c(-c4ccc(C)cc4)nc3oc2c1	none
Cc1ccc2cc3cc(C(=O)NCCCN4CCc5ccccc5C4)oc3nc2c1	NPY-Y1 antag 21.0 | NPY1 antag conf inactive | NPY-Y2 antag ct inactive
Cc1cccc(NC(=O)C(=O)NCCc2c[nH]c3ccccc23)c1C	none (no result: NPY-Y2 antag)
CC(C)(C)OC(=O)NCCCCCNC(=O)c1[nH]cnc1C(=O)N[C@@H](Cc1ccccc1)C(=O)OCc1ccccc1	RAM network inh 13, NPY-Y1 PAM-ag 58 (no result: NPY-Y2 antag) | RAM efflux-def inactive | NPY-Y1 pot conf 47 | NPY-Y2 counter inactive | NPY-Y1 agonist 32 | NPY-Y2 agonist 19 | CNGC counter 28
CCOC(=O)c1c(CSc2ccc(C)cc2)n(C)c2cc(Br)c(O)c(CN(C)C)c12	NPY-Y1 antag 75 (no result: NPY-Y2 antag) | NPY1 antag conf 60 | NPY-Y2 antag ct 72
Cc1ccc(S(=O)(=O)N2CCOCC2)cc1NC(=O)CN1CCC(Cc2ccccc2)CC1	NPY-Y1 antag 30.4 (no result: NPY-Y2 antag) | NPY1 antag conf inactive | NPY-Y2 antag ct inactive
Cc1ccc2sc(NNC(=O)c3cc(-c4cccs4)nc4ccccc34)nc2c1C	none
COc1cc(NC2c3ccccc3C(=O)N2Cc2ccc3c(c2)OCO3)cc(OC)c1OC (configuration not stated)	NPY-Y1 antag 22.7 | NPY1 antag conf inactive | NPY-Y2 antag ct inactive
O=C(NC1CC1)C1=C[C@@H](c2ccc3c(c2)OCO3)C[C@@H](OCc2ccc(CO)cc2)O1	none (no result: NPY-Y2 antag)
O=C(NC(=S)NCc1ccccc1)c1ccc2c(c1)OCO2	NPY-Y1 antag 21 | NPY1 antag conf inactive | NPY-Y2 antag ct inactive
COC(=O)CN(c1ccccc1)S(=O)(=O)c1ccccc1	none (no result: RAM network inh)
O=C(Nc1cccc(S(=O)(=O)N2CCCCC2)c1)c1ccccc1NS(=O)(=O)c1ccc(F)cc1	none
CC(C)(C)c1ccc(-c2noc(-c3ccno3)n2)cc1	none (no result: NPY-Y2 antag, RAM network inh, WT yeast gro inh, NPY-Y1 antag)
COc1ccc(-c2n(CC(=O)OC3CC(C)CCC3C(C)C)c3ccccc3[n+]2C)cc1 (configuration not stated)	NPY-Y1 antag 150 (no result: NPY-Y2 antag) | NPY1 antag conf 135 | NPY-Y2 antag ct 91
CCOC(=O)C1(CCOc2ccccc2)CCN(Cc2nccn2CC)CC1	none (no result: NPY-Y2 antag)
CCCOc1cccc(C2/C(=C(/O)c3ccccc3)C(=O)C(=O)N2CCN(C)C)c1 (configuration not stated)	none
COc1cc(-c2noc(-c3ccccc3C(=O)NCc3ccco3)n2)cc(OC)c1OC	NPY-Y1 antag 25 | NPY1 antag conf inactive | NPY-Y2 antag ct inactive
CCOc1nc(SCCOc2ccc(C)cc2)nc(N(C)C)n1	none
Cc1ccc(S(C)(=O)=O)cc1S(=O)(=O)Nc1ccccc1	none
